# Test results from ChEMBL document CHEMBL3425494, “Design, synthesis, and antitumor evaluation of novel histone deacetylase inhibitors equipped with a phenylsulfonylfuroxan module as a nitric oxide donor” (J Med Chem, 2015).
# The source made the active and inactive calls. No cut-off for these calls is given here.
# Key:
# Histone deacetylase 8 = biological target: T1, Histone deacetylase 8 (Homo sapiens, UniProt Q9BY41); experiment: Inhibition of full length human recombinant HDAC8 expressed in baculovirus infected insect S9 cells using Ac-Leu-GlyLys(Tfa)-AMC as substrate after 30 mins by fluorescence assay
# T1 sequence (Q9BY41 whole entry): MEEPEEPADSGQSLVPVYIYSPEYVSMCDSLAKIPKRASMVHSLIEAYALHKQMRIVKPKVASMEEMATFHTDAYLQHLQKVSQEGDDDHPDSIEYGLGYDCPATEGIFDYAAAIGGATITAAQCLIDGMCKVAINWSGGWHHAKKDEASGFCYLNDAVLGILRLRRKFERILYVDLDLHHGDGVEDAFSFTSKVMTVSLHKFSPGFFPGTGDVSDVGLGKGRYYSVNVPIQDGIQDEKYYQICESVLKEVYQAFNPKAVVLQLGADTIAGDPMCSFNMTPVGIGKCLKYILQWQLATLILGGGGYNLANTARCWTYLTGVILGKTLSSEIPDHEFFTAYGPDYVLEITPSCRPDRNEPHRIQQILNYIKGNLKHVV
# [1] = Cytotoxicity against human U937 cells assessed as growth inhibition after 48 hrs by MTT assay; format: functional, cell-based; details: U-937, 48 h
# HEL [2] = experiment: Antitumor activity against human HEL cells xenografted in BALB/c-nu mouse assessed as decrease in tumor volume at 100 mg/kg/day, po administered for 21 days measured every 3 days during compound dosing relative to control; format: functional
# Procedure, shortened: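 Male athymic nude mice (6–8 weeks) inoculated s.c. in right flank with HEL cells cultured in RPMI 1640/10% FBS; treatment began when tumors were about 100 mm³ (~10 days), 6 mice per group. Oral gavage daily for 21 days; vehicle control PBS containing DMSO. Caliper measurement every 3 days, V = ab²/2; T/C = mean RTV treated / mean RTV control, RTV = Vt/V0.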
# Mus musculus [3] = experiment: Toxicity in BALB/c-nu mouse xenografted with human HEL cells assessed as effect on liver at 120 mg/kg/day, po administered for 21 days; format: organism-based; set-up: route oral; details: in vivo, 504 h
# Procedure, shortened: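 Nude mice bearing HEL xenografts dosed orally 120 mg/kg/day for 21 days, 6 per group, controls on PBS/DMSO vehicle. After treatment, mice sacrificed and dissected to examine internal organs.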
# [4] = biological target: Histone deacetylase 2 (Homo sapiens) (UniProt Q92769); details: HEL, 1 to 10 uM
# HEL [5] = experiment: animal or person; format: functional, Homo sapiens; details: Mus musculus, po, read-out: TGI
# [6] = biological target: Histone deacetylase 1 (Homo sapiens) (UniProt Q13547); details: MV4-11, 12.5 to 200 nM
# HEL [7] = experiment: Cell cycle arrest in human HEL cells assessed as accumulation at S phase at 0.5 uM after 48 hrs by propidium iodide staining-based flow cytometric analysis (reference value: 46.88%); format: functional
# HEL [8] = experiment: Induction of apoptosis in human HEL cells after 24 hrs by 7-AAD-annexin-V/propidium iodide staining-based flow cytometric analysis; format: functional, cell-based
# Procedure, shortened: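 HEL cells (1 × 10⁵/well) grown 24 h, then treated 24 h at 0.5, 1 or 2 µM in fresh medium; 0.1% DMSO control. Cells collected, washed with cold PBS, stained in binding buffer with 7-AAD and propidium iodide (PE-Annexin V kit) 15 min at 25 °C in the dark; apoptotic fraction by flow cytometry.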
# HEL [9] = experiment: Cytotoxicity against hemoglobin treated human HEL cells assessed as growth inhibition at 2 uM treated for 24 hrs post hemoglobin challenge measured after 48 hrs by MTT assay; format: functional, cell-based
# Procedure, shortened: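 HEL cells in RPMI 1640/10% FBS, 37 °C, 5% CO₂, plated ≥4 h before treatment; pretreated 1 h with hemoglobin (0, 2.5, 5, 10 or 20 µM), then 2 µM compound for 24 h, incubated a further 48 h. MTT 0.5%, 4 h, formazan dissolved in DMSO, absorbance 490 and 630 nm; percent growth inhibition versus control; three independent experiments, mean ± SD.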
# [10] = Cytotoxicity against human 3AO cells assessed as growth inhibition after 48 hrs by MTT assay; format: functional, cell-based
# Mus musculus [11] = experiment: Toxicity in BALB/c-nu mouse xenografted with human HEL cells assessed as body weight loss at 120 mg/kg/day, po administered for 21 days measured everyday during compound dosing; format: organism-based; set-up: route oral; details: in vivo, 504 h
# Procedure, shortened: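 Male BALB/c-nu mice with s.c. HEL xenografts, 6 per group, given 120 mg/kg/day orally for 21 days; vehicle group received PBS containing DMSO. Body weight monitored regularly during treatment; mean ± SD.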
# [12] = biological target: Histone deacetylase 2 (Homo sapiens) (UniProt Q92769); details: HEL, 10 uM
# HeLa = experiment: Cytotoxicity against human HeLa cells assessed as growth inhibition after 48 hrs by MTT assay; format: functional, cell-based
# Histone deacetylase 2 (Homo sapiens), sequence (Q92769 whole entry): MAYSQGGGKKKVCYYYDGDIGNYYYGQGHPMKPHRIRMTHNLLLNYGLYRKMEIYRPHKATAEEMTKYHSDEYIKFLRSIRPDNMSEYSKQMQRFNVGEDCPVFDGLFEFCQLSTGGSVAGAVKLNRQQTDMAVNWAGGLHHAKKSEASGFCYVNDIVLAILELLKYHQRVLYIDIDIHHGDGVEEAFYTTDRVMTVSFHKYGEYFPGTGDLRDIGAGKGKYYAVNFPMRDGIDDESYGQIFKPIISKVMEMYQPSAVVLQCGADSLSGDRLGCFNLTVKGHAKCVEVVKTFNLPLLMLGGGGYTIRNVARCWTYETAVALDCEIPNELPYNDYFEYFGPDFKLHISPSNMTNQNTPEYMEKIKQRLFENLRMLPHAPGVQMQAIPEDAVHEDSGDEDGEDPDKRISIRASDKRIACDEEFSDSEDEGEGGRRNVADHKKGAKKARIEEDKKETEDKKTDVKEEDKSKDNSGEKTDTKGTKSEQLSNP
# Histone deacetylase 1 (Homo sapiens), sequence (Q13547 whole entry): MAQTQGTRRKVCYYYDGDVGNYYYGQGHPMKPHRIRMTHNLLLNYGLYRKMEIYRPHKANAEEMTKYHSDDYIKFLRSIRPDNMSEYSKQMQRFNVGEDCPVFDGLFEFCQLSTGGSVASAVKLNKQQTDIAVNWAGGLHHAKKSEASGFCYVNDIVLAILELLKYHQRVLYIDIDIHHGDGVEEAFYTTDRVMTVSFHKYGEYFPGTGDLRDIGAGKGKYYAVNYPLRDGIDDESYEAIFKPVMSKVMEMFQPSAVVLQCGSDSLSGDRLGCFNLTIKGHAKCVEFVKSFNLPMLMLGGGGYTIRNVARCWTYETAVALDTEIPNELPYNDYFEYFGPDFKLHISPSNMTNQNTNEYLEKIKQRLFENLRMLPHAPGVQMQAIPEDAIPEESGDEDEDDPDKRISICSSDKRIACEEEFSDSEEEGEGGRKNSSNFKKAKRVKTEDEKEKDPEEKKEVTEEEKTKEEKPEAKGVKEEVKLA
compound,measurement,setting,value
O=C(CCCCCOc1no[n+]([O-])c1S(=O)(=O)c1ccccc1)NO,IC50,Histone deacetylase 8,0.343 µM
same,IC50,[1],3.1 µM
same,T/C,HEL [2],56%
same,Activity,Mus musculus [3],Non-toxic
same,inhibition,[4],Active
same,inhibition in vivo at 120 mg/kg/day,HEL [5],48%
same,inhibition,[6],Active
same,Activity,HEL [7],9.31%
same,Activity,HEL [8],Dose-dependent effect
same,growth inhibition (GI),HEL [9],inactive
same,IC50,[10],5.84 µM
same,Activity,Mus musculus [11],Non-toxic
same,inhibition,[12],inactive
same,IC50,HeLa,1.55 µM
